Biological target: T1, HNA polymerase T6G12_I521L (Thermococcus gorgonarius, UniProt P56689, A485L/A681S/D141A/D669Q/E143A/E609K/E664Q/E730G/I521L/I610M/K659Q/K671H/K674R/L704P/Q665P/R668K/T676R/V589A/V93Q)
T1 sequence (P56689 1-773 V93Q/D141A/E143A/A485L/I521L/V589A/E609K/I610M/K659Q/E664Q/Q665P/R668K/D669Q/K671H/K674R/T676R/A681S/L704P/E730G): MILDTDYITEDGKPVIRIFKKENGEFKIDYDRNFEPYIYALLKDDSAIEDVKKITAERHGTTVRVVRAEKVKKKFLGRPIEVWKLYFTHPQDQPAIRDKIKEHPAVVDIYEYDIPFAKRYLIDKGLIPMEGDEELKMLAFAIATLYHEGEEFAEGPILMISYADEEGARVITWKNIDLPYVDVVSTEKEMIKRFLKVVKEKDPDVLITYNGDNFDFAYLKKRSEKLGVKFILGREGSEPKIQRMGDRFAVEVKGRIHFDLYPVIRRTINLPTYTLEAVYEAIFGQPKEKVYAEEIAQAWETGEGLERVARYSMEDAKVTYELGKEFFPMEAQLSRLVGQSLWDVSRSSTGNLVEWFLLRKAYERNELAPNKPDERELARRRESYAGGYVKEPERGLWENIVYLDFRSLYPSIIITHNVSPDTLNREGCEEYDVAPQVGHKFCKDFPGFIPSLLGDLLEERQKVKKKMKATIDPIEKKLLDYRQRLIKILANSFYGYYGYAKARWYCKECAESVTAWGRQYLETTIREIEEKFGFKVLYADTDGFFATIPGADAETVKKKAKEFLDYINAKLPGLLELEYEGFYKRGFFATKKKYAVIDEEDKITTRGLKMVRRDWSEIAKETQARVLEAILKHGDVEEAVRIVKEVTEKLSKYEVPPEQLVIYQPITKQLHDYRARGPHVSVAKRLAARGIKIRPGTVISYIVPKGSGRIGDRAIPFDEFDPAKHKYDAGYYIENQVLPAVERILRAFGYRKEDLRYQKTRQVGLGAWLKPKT
Format: biochemical
Details: global fitting, k3 fitted; duplex P2T3, 50°C
Summary of the method: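 Quench-flow at 50 °C: enzyme with P2T3 in 2× Thermopol mixed with nucleotide plus MgSO4 (1 mM extra Mg2+ final). Nucleotide 1.6–100 µM, 4–5 levels; ageing 5 ms–60 s. Quenched with 0.3 M EDTA; 18% denaturing PAGE; duplicates. Active enzyme level set by active-site titration (50 ms dTTP pulse, quadratic fit). Global Matlab least-squares fit; k3 refitted fixed at 0.01 or 0.02 s−1; SD from covariance matrix.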

For `Cc1cn([C@@H]2CO[C@H](COP(=O)(O)OP(=O)(O)OP(=O)(O)O)[C@@H](O)C2)c(=O)[nH]c1=O` [hTTP], which “k2 = kpol” value is on record?
Its value is 0.62 ± 0.13 s⁻¹.

What about the k3 of the same molecule?
The k3 was 0.028 ± 0.002 s⁻¹.
